Source: ChEMBL document CHEMBL4219113, “Pyridazine and pyridazinone derivatives as potent and selective factor XIa inhibitors” (Bioorg Med Chem Lett, 2018)

How the values were obtained:
[1] = system: Plasma; experiment: Anticoagulant activity in human plasma assessed as increase in activated partial thromboplastin time; type: functional
How it was run: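 In vitro clotting test in human plasma measuring activated partial thromboplastin time (aPTT). EC1.5x is the concentration that extends aPTT to 1.5-fold.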

[2] = Oral bioavailability in dog at 0.5 mg/kg; type: ADME, organism-based, Canis lupus familiaris; conditions: in vivo
How it was run: (§1)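 Dogs received cassette dosing at 0.2–0.5 mg/kg orally and 0.2–0.4 mg/kg intravenously. The iv vehicle was 10% DMAC, 10% EtOH, 10% PG and 70% water. The oral vehicle was 10% EtOH, 70% PEG400 and 20% TPGS.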

[3] = Half life in dog at 0.2 to 0.5 mg/kg, po or 0.2 to 0.4 mg/kg, iv administered as cassette dose; type: ADME, organism-based, Canis lupus familiaris; conditions: in vivo; how it was run: as §1
[4] = Half life in human liver microsomes pretreated for 5 mins followed by NADPH addition by UV-LC/MS analysis; type: ADME, microsome
[5] = Clearance in dog at 0.2 to 0.5 mg/kg, po or 0.2 to 0.4 mg/kg, iv administered as cassette dose; type: ADME, organism-based, Canis lupus familiaris; conditions: in vivo; how it was run: as §1
[6] = biological target: Coagulation factor XI (Homo sapiens, UniProt P03951); experiment: Inhibition of human factor 11a using pyro-Glu-Pro-Arg-pNA as substrate measured after 10 to 120 mins by spectrophotometric method
Coagulation factor XI, sequence (P03951 19-387 limits assumed): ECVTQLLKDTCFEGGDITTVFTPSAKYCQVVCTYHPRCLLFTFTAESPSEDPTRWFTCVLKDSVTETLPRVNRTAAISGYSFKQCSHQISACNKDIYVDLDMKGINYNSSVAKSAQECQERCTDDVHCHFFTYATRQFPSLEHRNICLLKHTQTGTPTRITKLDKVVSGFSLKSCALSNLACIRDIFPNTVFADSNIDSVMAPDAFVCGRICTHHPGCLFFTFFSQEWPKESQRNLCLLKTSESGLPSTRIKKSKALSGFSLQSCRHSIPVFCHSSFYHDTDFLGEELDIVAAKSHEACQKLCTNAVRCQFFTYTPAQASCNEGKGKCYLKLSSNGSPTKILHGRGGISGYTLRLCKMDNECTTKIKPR
Coagulation factor XI, sequence (P03951 388-625 limits assumed): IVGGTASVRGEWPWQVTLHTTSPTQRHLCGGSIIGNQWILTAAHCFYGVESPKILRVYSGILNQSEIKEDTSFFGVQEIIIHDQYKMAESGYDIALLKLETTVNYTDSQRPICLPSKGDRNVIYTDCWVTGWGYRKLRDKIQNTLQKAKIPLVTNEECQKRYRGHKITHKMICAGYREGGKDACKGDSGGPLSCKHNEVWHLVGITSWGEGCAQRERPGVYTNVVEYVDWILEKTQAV

[7] = Oral bioavailability in dog at 0.2 to 0.5 mg/kg; type: ADME, organism-based, Canis lupus familiaris; conditions: in vivo; how it was run: as §1
[8] = Volume of distribution at steady state in dog at 0.2 to 0.5 mg/kg, po or 0.2 to 0.4 mg/kg, iv administered as cassette dose; type: ADME, organism-based, Canis lupus familiaris; conditions: in vivo, read-out: Vdss; how it was run: as §1
[9] = biological target: Vitamin K-dependent protein C (Homo sapiens, UniProt P04070); experiment: Inhibition of human activated protein C
Vitamin K-dependent protein C, sequence (P04070 43-197 limits assumed): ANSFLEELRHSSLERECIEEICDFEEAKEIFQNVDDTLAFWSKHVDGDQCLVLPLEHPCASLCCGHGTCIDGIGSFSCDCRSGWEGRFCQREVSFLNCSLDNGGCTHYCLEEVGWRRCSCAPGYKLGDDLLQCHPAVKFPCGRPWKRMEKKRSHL
Vitamin K-dependent protein C, sequence (P04070 212-461 limits assumed): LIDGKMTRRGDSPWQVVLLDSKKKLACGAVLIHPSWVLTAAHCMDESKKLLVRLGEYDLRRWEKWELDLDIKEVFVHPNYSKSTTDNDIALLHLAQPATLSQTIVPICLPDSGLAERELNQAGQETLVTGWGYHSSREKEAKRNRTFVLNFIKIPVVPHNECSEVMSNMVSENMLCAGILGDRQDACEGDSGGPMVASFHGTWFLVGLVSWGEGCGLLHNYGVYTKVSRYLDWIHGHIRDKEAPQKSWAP

[10] = biological target: Plasma kallikrein (Homo sapiens, UniProt P03952); experiment: Inhibition of human plasma kallikrein
Plasma kallikrein, sequence (P03952 20-390 limits assumed): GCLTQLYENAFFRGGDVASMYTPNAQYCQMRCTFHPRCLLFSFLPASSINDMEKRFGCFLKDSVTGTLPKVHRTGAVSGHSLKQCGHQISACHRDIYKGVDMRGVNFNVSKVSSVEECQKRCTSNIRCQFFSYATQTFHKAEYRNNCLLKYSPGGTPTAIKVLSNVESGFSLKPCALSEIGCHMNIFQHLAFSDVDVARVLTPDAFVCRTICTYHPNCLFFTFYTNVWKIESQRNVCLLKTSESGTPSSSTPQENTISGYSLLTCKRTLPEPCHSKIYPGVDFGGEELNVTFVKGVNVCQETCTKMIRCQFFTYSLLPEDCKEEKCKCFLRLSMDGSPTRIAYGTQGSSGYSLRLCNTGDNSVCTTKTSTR
Plasma kallikrein, sequence (P03952 391-638 limits assumed): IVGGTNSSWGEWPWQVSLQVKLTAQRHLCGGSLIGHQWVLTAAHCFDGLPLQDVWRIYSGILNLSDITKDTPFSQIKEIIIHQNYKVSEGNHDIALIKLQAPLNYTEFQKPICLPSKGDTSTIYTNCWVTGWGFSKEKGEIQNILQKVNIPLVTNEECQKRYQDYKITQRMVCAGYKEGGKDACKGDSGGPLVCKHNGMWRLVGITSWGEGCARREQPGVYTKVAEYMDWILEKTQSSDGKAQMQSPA

[11] = biological target: T1, Coagulation factor VII (Homo sapiens, UniProt P08709); experiment: Inhibition of human factor 7a
T1 sequence (P08709 whole entry): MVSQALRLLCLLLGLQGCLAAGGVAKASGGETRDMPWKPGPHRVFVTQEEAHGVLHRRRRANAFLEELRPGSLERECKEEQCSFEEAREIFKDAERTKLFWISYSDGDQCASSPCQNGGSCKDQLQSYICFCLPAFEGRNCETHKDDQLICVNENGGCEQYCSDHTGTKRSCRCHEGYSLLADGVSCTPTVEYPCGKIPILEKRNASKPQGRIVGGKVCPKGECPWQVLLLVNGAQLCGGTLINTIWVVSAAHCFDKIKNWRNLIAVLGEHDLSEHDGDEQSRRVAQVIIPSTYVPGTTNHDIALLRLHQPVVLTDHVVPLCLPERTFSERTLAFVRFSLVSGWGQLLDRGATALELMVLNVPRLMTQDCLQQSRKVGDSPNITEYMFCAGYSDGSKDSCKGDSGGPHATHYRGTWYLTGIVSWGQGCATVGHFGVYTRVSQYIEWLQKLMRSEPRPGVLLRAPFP

[12] = biological target: Prothrombin (Homo sapiens, UniProt P00734); experiment: Inhibition of human thrombin
[13] = biological target: Tissue-type plasminogen activator (Homo sapiens, UniProt P00750); experiment: Inhibition of human TPA
Tissue-type plasminogen activator, sequence (P00750 whole entry): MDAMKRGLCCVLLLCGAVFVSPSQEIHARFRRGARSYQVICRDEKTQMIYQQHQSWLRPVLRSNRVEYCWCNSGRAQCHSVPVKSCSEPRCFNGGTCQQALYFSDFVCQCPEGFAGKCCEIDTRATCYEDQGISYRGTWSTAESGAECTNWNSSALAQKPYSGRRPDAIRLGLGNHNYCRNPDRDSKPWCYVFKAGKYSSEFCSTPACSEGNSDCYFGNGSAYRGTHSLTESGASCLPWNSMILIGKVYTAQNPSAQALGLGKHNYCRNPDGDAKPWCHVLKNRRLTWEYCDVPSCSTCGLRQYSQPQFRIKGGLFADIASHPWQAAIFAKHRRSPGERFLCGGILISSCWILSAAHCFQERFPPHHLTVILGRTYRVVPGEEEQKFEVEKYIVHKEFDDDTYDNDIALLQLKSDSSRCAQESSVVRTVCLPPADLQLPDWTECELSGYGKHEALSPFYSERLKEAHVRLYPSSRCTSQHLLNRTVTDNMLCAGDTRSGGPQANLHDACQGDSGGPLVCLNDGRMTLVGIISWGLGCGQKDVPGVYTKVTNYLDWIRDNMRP

[14] = biological target: Urokinase-type plasminogen activator (Homo sapiens, UniProt P00749); experiment: Inhibition of human urokinase
[15] = biological target: Coagulation factor X (Homo sapiens, UniProt P00742); experiment: Inhibition of human factor 10a
Coagulation factor X, sequence (P00742 41-179 limits assumed): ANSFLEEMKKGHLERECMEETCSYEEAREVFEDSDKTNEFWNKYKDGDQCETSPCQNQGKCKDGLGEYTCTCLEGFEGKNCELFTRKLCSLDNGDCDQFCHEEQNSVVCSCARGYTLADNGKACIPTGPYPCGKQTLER
Coagulation factor X, sequence (P00742 235-488 limits assumed): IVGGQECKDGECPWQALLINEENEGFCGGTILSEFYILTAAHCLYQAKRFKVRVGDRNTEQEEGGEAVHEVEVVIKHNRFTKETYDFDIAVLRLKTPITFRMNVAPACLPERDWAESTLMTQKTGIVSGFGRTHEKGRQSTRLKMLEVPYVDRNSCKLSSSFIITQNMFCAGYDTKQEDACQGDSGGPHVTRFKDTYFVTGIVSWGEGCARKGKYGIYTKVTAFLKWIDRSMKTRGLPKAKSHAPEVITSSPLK

[16] = biological target: Coagulation factor IX (Homo sapiens, UniProt P00740); experiment: Inhibition of human factor 9a
Coagulation factor IX, sequence (P00740 47-191 limits assumed): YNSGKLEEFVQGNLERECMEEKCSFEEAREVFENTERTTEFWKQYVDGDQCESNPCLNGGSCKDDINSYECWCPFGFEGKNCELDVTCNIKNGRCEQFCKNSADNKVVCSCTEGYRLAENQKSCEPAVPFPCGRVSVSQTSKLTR
Coagulation factor IX, sequence (P00740 227-461 limits assumed): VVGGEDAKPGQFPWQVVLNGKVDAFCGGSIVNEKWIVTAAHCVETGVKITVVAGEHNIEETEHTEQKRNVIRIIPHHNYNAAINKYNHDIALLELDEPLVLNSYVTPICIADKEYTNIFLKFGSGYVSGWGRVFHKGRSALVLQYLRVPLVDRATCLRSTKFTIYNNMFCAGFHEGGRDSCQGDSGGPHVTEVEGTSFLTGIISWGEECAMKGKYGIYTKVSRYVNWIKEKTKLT

[17] = biological target: Trypsin (Homo sapiens, UniProt P07477+P07478+P35030); experiment: Inhibition of human trypsin; type: protein assay
[18] = biological target: Plasminogen (Homo sapiens, UniProt P00747); experiment: Inhibition of human plasmin
Plasminogen, sequence (P00747 97-580 limits assumed): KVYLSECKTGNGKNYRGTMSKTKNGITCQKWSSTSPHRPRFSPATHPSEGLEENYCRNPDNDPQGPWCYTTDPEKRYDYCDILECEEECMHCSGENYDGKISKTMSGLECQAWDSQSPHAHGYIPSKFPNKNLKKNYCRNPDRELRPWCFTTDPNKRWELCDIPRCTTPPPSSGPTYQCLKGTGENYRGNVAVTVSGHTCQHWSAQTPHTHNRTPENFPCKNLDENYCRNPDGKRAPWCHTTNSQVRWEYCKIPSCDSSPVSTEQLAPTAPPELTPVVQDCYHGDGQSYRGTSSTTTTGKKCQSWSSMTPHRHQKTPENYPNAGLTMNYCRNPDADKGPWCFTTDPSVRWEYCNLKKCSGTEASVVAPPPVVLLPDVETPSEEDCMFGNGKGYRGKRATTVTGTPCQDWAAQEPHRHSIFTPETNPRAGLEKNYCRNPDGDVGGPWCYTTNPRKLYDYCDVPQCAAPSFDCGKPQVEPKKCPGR
Plasminogen, sequence (P00747 581-810 limits assumed): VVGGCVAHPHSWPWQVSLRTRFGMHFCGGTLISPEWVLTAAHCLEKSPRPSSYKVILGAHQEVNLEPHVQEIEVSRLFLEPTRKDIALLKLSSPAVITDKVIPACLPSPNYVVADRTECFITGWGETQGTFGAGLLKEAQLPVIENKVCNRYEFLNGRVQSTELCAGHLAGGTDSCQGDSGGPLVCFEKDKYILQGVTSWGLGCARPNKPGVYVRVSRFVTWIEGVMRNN

[19] = Inhibition of human chymotrypsin

Structure (SMILES) | half-life [3] | half-life [4] | clearance [5] | Ki [6] | bioavailability [7] | Vd [8] | EC1.5 [1] | further results
COC(=O)Nc1ccc(-c2nc([C@H](Cc3ccccc3)NC(=O)/C=C/c3cc(Cl)ccc3-n3cnnn3)[nH]c2Cl)cc1 | – | – | – | – | – | – | 5.3 µM | –
COC(=O)Nc1ccc(-c2ccnc([C@H](Cc3ccccc3)NC(=O)/C=C/c3cc(Cl)ccc3-n3cnnn3)c2)cc1 | – | – | – | – | – | – | >40 µM | bioavailability [2]: 34%
COC(=O)Nc1ccc(-c2cc([C@H](CC(=O)N3CC[C@@H](O)C3)NC(=O)/C=C/c3cc(Cl)ccc3-n3cnnn3)c(Cl)nn2)cc1 | 54 min | 36 min | 24.7 mL/min/kg | 6.6 nM | < 3% | 1.2 L/kg | 1.6 µM | –
COC(=O)Nc1ccc(-c2cc([C@H](Cc3ccncc3)NC(=O)/C=C/c3cc(Cl)ccc3-n3cnnn3)nnc2Cl)cc1 | – | 2.8 min | – | 12 nM | – | – | 6.2 µM | –
COC(=O)Nc1ccc(-c2cc([C@H](C[C@@H]3CCCN(C(C)=O)C3)NC(=O)/C=C/c3cc(Cl)ccc3-n3cnnn3)nnc2Cl)cc1 | – | – | – | 89 nM | – | – | 8.8 µM | –
COC(=O)Nc1ccc(-c2cc([C@H](Cc3cccc(F)c3)NC(=O)/C=C/c3cc(Cl)ccc3-n3cnnn3)nnc2Cl)cc1 | – | 12 min | – | 10 nM | – | – | 17 µM | –
COC(=O)Nc1ccc(-c2cc([C@H](CC(=O)N3CC[C@@H](O)C3)NC(=O)/C=C/c3cc(Cl)ccc3-n3cnnn3)nnc2Cl)cc1 | – | – | – | 26 nM | – | – | 7.5 µM | –
COC(=O)Nc1ccc(-c2cc([C@H](Cc3ccc(F)cc3)NC(=O)/C=C/c3cc(Cl)ccc3-n3cnnn3)nnc2Cl)cc1 | 402 min | 20 min | 5.1 mL/min/kg | 9.3 nM | 12% | 1.5 L/kg | 22 µM | –
COC(=O)Nc1ccc(-c2cc([C@H](CC(=O)N3CCN(C)CC3)NC(=O)/C=C/c3cc(Cl)ccc3-n3cnnn3)c(Cl)nn2)cc1 | – | – | – | 4 nM | – | – | 0.9 µM | –

The next lines start with results.

half-life [3] | half-life [4] | clearance [5] | Ki [6] | bioavailability [7] | Vd [8] | Structure (SMILES) | EC1.5 [1] | further results
– | – | – | 36 nM | – | – | COC(=O)Nc1ccc(-c2cc([C@H](Cc3ccccc3)NC(=O)/C=C/c3cc(Cl)ccc3-n3cnnn3)nnc2OC)cc1 | 50 µM | –
– | – | – | 11 nM | – | – | COC(=O)Nc1ccc(-c2cc([C@H](Cc3ccccc3)NC(=O)/C=C/c3cc(Cl)ccc3-n3cnnn3)nnc2C(=O)O)cc1 | 32 µM | –
120 min | 5.1 min | 9.2 mL/min/kg | 10 nM | 14% | 1.2 L/kg | COC(=O)Nc1ccc(-c2cc([C@H](Cc3ccccc3)NC(=O)/C=C/c3cc(Cl)ccc3-n3cnnn3)nnc2C)cc1 | 11 µM | Ki [9]: > 64400 nM; Ki [10]: 1370 nM; Ki [11]: > 13300 nM; Ki [12]: > 13300 nM; Ki [13]: > 14700 nM; Ki [14]: > 29700 nM; Ki [15]: > 3000 nM; Ki [16]: 39300 nM; Ki [17]: > 6220 nM; Ki [18]: > 53400 nM; Ki [19]: > 27200 nM
108 min | 31 min | 15.5 mL/min/kg | 1.9 nM | < 3% | 2.1 L/kg | COC(=O)Nc1ccc(-c2cc([C@H](Cc3ccccc3)NC(=O)/C=C/c3cc(Cl)ccc3-n3cnnn3)c(Cl)nn2)cc1 | 2.2 µM | Ki [9]: 16300 nM; Ki [10]: 192 nM; Ki [11]: 3280 nM; Ki [12]: 10600 nM; Ki [13]: 994 nM; Ki [14]: 13300 nM; Ki [15]: 1940 nM; Ki [16]: 22000 nM; Ki [17]: 3730 nM; Ki [18]: 4490 nM; Ki [19]: 29600 nM
66 min | 9.6 min | 18.2 mL/min/kg | 4.1 nM | < 3% | 1.4 L/kg | COC(=O)Nc1ccc(-c2cc([C@H](Cc3ccccc3)NC(=O)/C=C/c3cc(Cl)ccc3-n3cnnn3)cnn2)cc1 | 3.5 µM | –
– | – | – | 22 nM | – | – | COC(=O)Nc1ccc(-c2cc([C@H](Cc3ccccc3)NC(=O)/C=C/c3cc(Cl)ccc3-n3cnnn3)c(=O)[nH]n2)cc1 | 19 µM | –
– | – | – | 6.1 nM | – | – | COC(=O)Nc1ccc(-c2cc([C@H](Cc3ccccc3)NC(=O)/C=C/c3cc(Cl)ccc3-n3cnnn3)c(C)nn2)cc1 | 14 µM | –
426 min | 8.6 min | 6.3 mL/min/kg | 9.6 nM | 16% | 2.3 L/kg | COC(=O)Nc1ccc(-c2cc([C@H](Cc3ccccc3)NC(=O)/C=C/c3cc(Cl)ccc3-n3cnnn3)nnc2Cl)cc1 | 9.3 µM | Ki [9]: > 64400 nM; Ki [10]: > 6000 nM; Ki [11]: > 13300 nM; Ki [12]: > 13300 nM; Ki [13]: 10100 nM; Ki [14]: > 29700 nM; Ki [15]: 200 nM; Ki [16]: > 73700 nM; Ki [17]: > 6220 nM; Ki [18]: 76600 nM; Ki [19]: > 27200 nM
– | – | – | 31 nM | – | – | CNC(=O)c1nnc([C@H](Cc2ccccc2)NC(=O)/C=C/c2cc(Cl)ccc2-n2cnnn2)cc1-c1ccc(NC(=O)OC)cc1 | 45 µM | –
108 min | 9.1 min | 8.9 mL/min/kg | 7 nM | 18% | 1.3 L/kg | COC(=O)Nc1ccc(-c2cnnc([C@H](Cc3ccccc3)NC(=O)/C=C/c3cc(Cl)ccc3-n3cnnn3)c2)cc1 | 14 µM | Ki [9]: 68000 nM; Ki [10]: 268 nM; Ki [11]: > 13300 nM; Ki [12]: > 13300 nM; Ki [13]: > 14700 nM; Ki [14]: > 29700 nM; Ki [15]: 840 nM; Ki [17]: > 6220 nM; Ki [18]: 38100 nM; Ki [19]: 11900 nM
– | – | – | 10 nM | – | – | COC(=O)Nc1ccc(-c2cc([C@H](Cc3ccccc3)NC(=O)/C=C/c3cc(Cl)ccc3-n3cnnn3)n[nH]c2=O)cc1 | 11 µM | –
